Measurements from ChEMBL document CHEMBL5705886, “GSK1070916, a potent Aurora B/C kinase inhibitor with broad antitumor activity in tissue culture cells and human tumor xenograft models” (Mol Cancer Ther, 2009).
The source made the active and inactive calls. The rule behind the calls is not given here.

Assays:
RKO = assay: Antiproliferative activity against human RKO cells assessed as inhibition of cell viability measured for 6 to 7 days by cell titer glo assay; format: functional, cell-based
Summary of the method: (§1)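 Cells seeded in recommended growth medium, held overnight at 37°C in 5% CO2, then exposed to serial dilutions of inhibitor for 6–7 d. A time-zero plate was read with CellTiter-Glo at dosing. Luminescent viability read at the end. No-cell wells subtracted as background, data expressed as percent of DMSO control.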

SW-620 = assay: Antiproliferative activity against human SW620 cells assessed as inhibition of cell viability measured for 6 to 7 days by cell titer glo assay; format: functional, cell-based; summary of the method: as §1
SK-BR-3 = assay: Antiproliferative activity against human SK-BR-3 cells assessed as inhibition of cell viability measured for 6 to 7 days by cell titer glo assay; format: functional, cell-based; summary of the method: as §1
MX1 = assay: Antiproliferative activity against human MX1 cells assessed as inhibition of cell viability measured for 6 to 7 days by cell titer glo assay; format: functional, cell-based
Summary of the method: (§2)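 Cells seeded in recommended growth medium, incubated overnight at 37°C in 5% CO2, then exposed to serial dilutions of inhibitor for 6–7 d. A parallel plate was read with CellTiter-Glo at compound addition as a T=0 value. The luminescent viability readout had no-cell background subtracted and was expressed as % of DMSO control.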

MCF7 = assay: Antiproliferative activity against human MCF7 cells assessed as inhibition of cell viability measured for 6 to 7 days by cell titer glo assay; format: functional, cell-based; summary of the method: as §2
OVCAR-8 = assay: Antiproliferative activity against human OVCAR-8 cells assessed as inhibition of cell viability measured for 6 to 7 days by cell titer glo assay; format: functional, cell-based; summary of the method: as §1
MIA PaCa-2 = assay: Antiproliferative activity against human Mia PaCa cells assessed as inhibition of cell viability measured for 6 to 7 days by cell titer glo assay; format: functional, cell-based; summary of the method: as §2
SU-DHL-6 = assay: Antiproliferative activity against human SU-DHL-6 cells assessed as inhibition of cell viability measured for 6 to 7 days by cell titer glo assay; format: functional, cell-based; summary of the method: as §1
JM1 = assay: Antiproliferative activity against human JM1 cells assessed as inhibition of cell viability measured for 6 to 7 days by cell titer glo assay; format: functional, cell-based; summary of the method: as §2
ARH-77 = assay: Antiproliferative activity against human ARH-77 cells assessed as inhibition of cell viability measured for 6 to 7 days by cell titer glo assay; format: functional, cell-based
Summary of the method: (§3)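 Tumor lines plated in recommended growth media, overnight at 37°C, 5% CO2, then given serial dilutions; a T=0 plate read with CellTiter-Glo at dosing. After 6–7 d of exposure, viability read by CellTiter-Glo luminescence. No-cell wells subtracted, data expressed as % of DMSO control.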

RCK8 = assay: Antiproliferative activity against human RCK8 cells assessed as inhibition of cell viability measured for 6 to 7 days by cell titer glo assay; format: functional, cell-based; summary of the method: as §1
ST486 = assay: Antiproliferative activity against human ST486 cells assessed as inhibition of cell viability measured for 6 to 7 days by cell titer glo assay; format: functional, cell-based; summary of the method: as §1
EB-3 = assay: Antiproliferative activity against human EB-3 cells assessed as inhibition of cell viability measured for 6 to 7 days by cell titer glo assay; format: functional, cell-based; summary of the method: as §3
[1] = Antiproliferative activity against human HS-Sultan cells assessed as inhibition of cell viability measured for 6 to 7 days by cell titer glo assay; format: functional, cell-based; summary of the method: as §2
CESS = assay: Antiproliferative activity against human CESS cells assessed as inhibition of cell viability measured for 6 to 7 days by cell titer glo assay; format: functional, cell-based; summary of the method: as §3
CCRF-SB = assay: Antiproliferative activity against human CCRF-SB cells assessed as inhibition of cell viability measured for 6 to 7 days by cell titer glo assay; format: functional, cell-based; summary of the method: as §3
[2] = Antiproliferative activity against human F-36P cells assessed as inhibition of cell viability measured for 6 to 7 days by cell titer glo assay; format: functional, cell-based; summary of the method: as §3
GDM-1 = assay: Antiproliferative activity against human GDM-1 cells assessed as inhibition of cell viability measured for 6 to 7 days by cell titer glo assay; format: functional, cell-based; summary of the method: as §3
KCL-22 = assay: Antiproliferative activity against human KCL-22 cells assessed as inhibition of cell viability measured for 6 to 7 days by cell titer glo assay; format: functional, cell-based; summary of the method: as §2
KU812 cell line = assay: Antiproliferative activity against human KU812 cell line assessed as inhibition of cell viability measured for 6 to 7 days by cell titer glo assay; format: functional, cell-based; summary of the method: as §2
K562 = assay: Antiproliferative activity against human K562 cells assessed as inhibition of cell viability measured for 6 to 7 days by cell titer glo assay; format: functional, cell-based; summary of the method: as §2
MEG-01 = assay: Antiproliferative activity against human MEG-01 cells assessed as inhibition of cell viability measured for 6 to 7 days by cell titer glo assay; format: functional, cell-based; summary of the method: as §2
[3] = Antiproliferative activity against human ALL-SIL cells assessed as inhibition of cell viability measured for 6 to 7 days by cell titer glo assay; format: functional, cell-based; summary of the method: as §3
MOLT-16 = assay: Antiproliferative activity against human MOLT-16 cells assessed as inhibition of cell viability measured for 6 to 7 days by cell titer glo assay; format: functional, cell-based; summary of the method: as §2
[4] = Antiproliferative activity against human MJ cells assessed as inhibition of cell viability measured for 6 to 7 days by cell titer glo assay; format: functional, cell-based; summary of the method: as §2
A549 = assay: Effect on cell cycle distribution in human A549 cells assessed as decrease in 2N DNA content incubated for 24 to 72 hrs by flow cytometry based analysis; format: functional; conditions: dose 2-5000 nM, time 24-72 hrs
COLO 205 [5] = assay: Induction of apoptosis in human COLO 205 cells assessed as caspase-3 cleavage at 10 nmol/L incubated for 24 hrs by Western blot analysis; format: functional, cell-based
COLO 205 [6] = assay: Induction of apoptosis in human COLO 205 cells assessed as PARP cleavage at 10 nmol/L incubated for 24 hrs by Western blot analysis; format: functional, cell-based
[7] = Toxicity in SCID nude mouse xenografted with human SW620 cells assessed as drug tolerance at 25 to 100 mg/kg, ip administered once daily for 5 consecutive days with 2 days off scheduled for 3 cycles measured upto 60 days; format: organism-based, SW-620; conditions: in vivo, 1440 h, dose 25-100 mg/kg, time < 60 day
[8] = Toxicity in SCID nude mouse xenografted with human MCF7 cells assessed as drug tolerance at 50 to 100 mg/kg, ip administered once daily for 5 consecutive days with 2 days off scheduled for 3 cycles measured upto 60 days; format: organism-based; conditions: in vivo, 1440 h, dose 50-100 mg/kg, time < 60 day
[9] = Toxicity in SCID nude mouse xenografted with human A549 cells assessed as body weight loss at 25 to 100 mg/kg, ip administered once daily for 5 consecutive days with 2 days off scheduled for 3 cycles measured upto 60 days relative to control; format: organism-based; conditions: in vivo, 1440 h, dose 25-100 mg/kg, time < 60 day
[10] = biological target: Aurora kinase B/Inner centromere protein (Homo sapiens, UniProt Q96GD4); assay: Binding affinity to AurB/INCENP (unknown origin) assessed as inhibition constant; format: protein-complex assay
[11] = biological target: Aurora kinase B (Homo sapiens) (UniProt Q96GD4)
[12] = Toxicity in SCID nude mouse xenografted with human HL-60 cells assessed as drug tolerance at 100 mg/kg, ip administered once daily for 5 consecutive days with 2 days off scheduled for 2 cycles measured upto 60 days; conditions: in vivo, 1440 h
HCT-116 = assay: Antitumor activity in human HCT-116 cells xenografted in nude mouse assessed as reduction in tumor growth at 25 to 100 mg/kg, ip administered once daily for 5 consecutive days with 2 days off scheduled for 3 cycles measured upto 60 days; conditions: dose 25-100 mg/kg, time <= 60.0 day

Aurora kinase B/Inner centromere protein, sequence (Q96GD4 whole entry): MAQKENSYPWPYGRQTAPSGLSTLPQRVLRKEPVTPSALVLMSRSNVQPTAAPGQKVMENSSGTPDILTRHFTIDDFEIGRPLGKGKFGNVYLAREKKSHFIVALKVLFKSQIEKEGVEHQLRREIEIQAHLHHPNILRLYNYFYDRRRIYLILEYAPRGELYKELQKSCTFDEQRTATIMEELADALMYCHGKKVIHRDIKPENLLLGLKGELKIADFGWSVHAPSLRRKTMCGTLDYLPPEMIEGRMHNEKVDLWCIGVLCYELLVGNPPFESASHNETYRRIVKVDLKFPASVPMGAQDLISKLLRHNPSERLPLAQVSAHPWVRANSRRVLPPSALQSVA
Aurora kinase B/Inner centromere protein, sequence (Q9NQS7 whole entry, further chain): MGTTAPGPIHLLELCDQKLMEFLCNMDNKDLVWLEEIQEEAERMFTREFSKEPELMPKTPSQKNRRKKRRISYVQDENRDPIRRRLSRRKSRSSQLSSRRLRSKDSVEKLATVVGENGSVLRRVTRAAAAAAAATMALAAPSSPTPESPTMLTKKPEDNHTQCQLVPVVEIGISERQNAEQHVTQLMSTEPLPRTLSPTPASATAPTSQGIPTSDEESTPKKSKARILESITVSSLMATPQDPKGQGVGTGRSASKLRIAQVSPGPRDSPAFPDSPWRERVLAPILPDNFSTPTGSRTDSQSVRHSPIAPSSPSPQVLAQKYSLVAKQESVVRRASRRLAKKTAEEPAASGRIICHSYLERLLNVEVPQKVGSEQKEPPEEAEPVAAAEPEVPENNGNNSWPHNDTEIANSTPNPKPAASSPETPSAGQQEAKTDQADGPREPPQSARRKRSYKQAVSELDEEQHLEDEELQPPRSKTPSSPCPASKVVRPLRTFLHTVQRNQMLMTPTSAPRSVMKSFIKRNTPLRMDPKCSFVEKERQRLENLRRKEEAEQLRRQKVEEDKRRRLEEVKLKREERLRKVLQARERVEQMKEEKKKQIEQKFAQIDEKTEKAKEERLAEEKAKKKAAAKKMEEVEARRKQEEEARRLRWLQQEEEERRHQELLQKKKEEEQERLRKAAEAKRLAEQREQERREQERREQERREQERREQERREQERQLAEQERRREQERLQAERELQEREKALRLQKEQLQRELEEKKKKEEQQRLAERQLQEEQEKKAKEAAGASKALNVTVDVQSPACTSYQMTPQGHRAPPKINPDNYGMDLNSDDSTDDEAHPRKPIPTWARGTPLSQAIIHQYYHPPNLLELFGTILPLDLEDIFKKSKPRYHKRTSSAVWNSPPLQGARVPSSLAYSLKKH
Aurora kinase B (Homo sapiens), sequence (Q96GD4 whole entry): as the sequence (Q96GD4 whole entry) above

CCn1cc(-c2ccnc3[nH]c(-c4cccc(CN(C)C)c4)cc23)c(-c2ccc(NC(=O)N(C)C)cc2)n1 [GSK-1070916]
EC50 (RKO): 7 nM
EC50 (SW-620): 8 nM
EC50 (SK-BR-3): 4 nM
EC50 (MX1): 8 nM
EC50 (MCF7): 13 nM
EC50 (OVCAR-8): 30 nM
EC50 (MIA PaCa-2): 3 nM
EC50 (SU-DHL-6): 6 nM
EC50 (JM1): 7 nM
EC50 (ARH-77): 15 nM
EC50 (RCK8): 38 nM
EC50 (ST486): 2 nM
EC50 (EB-3): 7 nM
EC50 [1]: 14 nM
EC50 (CESS): 5 nM
EC50 (CCRF-SB): 2 nM
EC50 [2]: 10 nM
EC50 (GDM-1): 21 nM
EC50 (KCL-22): 5 nM
EC50 (KU812 cell line): 8 nM
EC50 (K562): 13 nM
EC50 (MEG-01): 44 nM
EC50 [3]: 2 nM
EC50 (MOLT-16): 3 nM
EC50 [4]: 7 nM
Activity (A549): Active
Activity (COLO 205 [5]): Active
Activity (COLO 205 [6]): Active
Activity [7]: Non-Toxic
Activity [8]: Toxic
Activity [9]: < 15%
Ki [10]: 0.39 nM
T1/2 [11]: > 8 h
Activity [12]: Toxic
Activity (HCT-116): Active
